High-throughput results from PubChem BioAssay.
RBBP9 inhibitor = blocks human serine hydrolase RBBP9; inhibition, % at 7.94 µM; actives 0.2% (n = 220,000); O75884; recombinant RBBP9, FP-Rh probe fluorescence polarization;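 active means inhibition above the campaign mean of all tested compounds plus 3 SD, cut at about 14% in these data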;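 further: plate controls were DMSO wells with RBBP9 for no effect and wells lacking RBBP9 protein for full effect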
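Test system – recombinant human RBBP9 · Input – RBBP9 2.5 µM in dispensing solution, pre-mixing · Medium – Tris buffer pH 8.0, NaCl, Pluronic · Schedule – preincubation 30 min plus labeling 45 min at 25 °C · Measured by – fluorescence polarization · Measure – % inhibition · Controls – DMSO and no-protein wells · Replicates – one well per compound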
UHRF1 binding = UHRF1 methyl-DNA binding inhibition; inhibition, % at 4.4 µM; UHRF1 binding to methylated oligo, TR-FRET; actives 0.75% (n = 370,000); in the data active means inhibition above about 21%;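 further: UHRF1 SRA domain binding a hemimethylated CpG hairpin DNA probe; 0% = median of test compound wells and 100% = reference inhibitor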
MBD2 DNA inh = blocks human MBD2 binding to methylated DNA; actives 0.31% (n = 370,000); inhibition, % at 4.4 µM; TR-FRET, MBD2 binding to methylated oligonucleotide; in the data active means inhibition above about 13%
LEDGF integ inh = blocks HIV-1 LEDGF/p75-dependent DNA integration | TR-FRET IN-LEDGF/p75 DNA integration, Eu/Cy5 | inhibition, % at 3.7 µM | actives 0.64% (n = 370,000) | AID 743269;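 active means inhibition above the screen-wide mean plus 3 SD, cut at about 13% in these data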;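 further: signal is the Cy5 over europium emission ratio at 671 and 618 nm; 0% = plate median of compound wells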
ABHD5 PLIN5 PPI = inhibitors of human ABHD5-perilipin-5 interaction | Q00G26+Q8WTS1 | actives 0.78% (n = 360,000) | Split G. princeps luciferase complementation, luminescence, 4 h | inhibition, % at 4 µM;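 active means inhibition above the mean inhibition across every tested compound plus 3 SD, cut at about 22% in these data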;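 further: 0% = DMSO only wells and the 100% control is not disclosed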
Target sequence (Q00G26 whole entry, looked up): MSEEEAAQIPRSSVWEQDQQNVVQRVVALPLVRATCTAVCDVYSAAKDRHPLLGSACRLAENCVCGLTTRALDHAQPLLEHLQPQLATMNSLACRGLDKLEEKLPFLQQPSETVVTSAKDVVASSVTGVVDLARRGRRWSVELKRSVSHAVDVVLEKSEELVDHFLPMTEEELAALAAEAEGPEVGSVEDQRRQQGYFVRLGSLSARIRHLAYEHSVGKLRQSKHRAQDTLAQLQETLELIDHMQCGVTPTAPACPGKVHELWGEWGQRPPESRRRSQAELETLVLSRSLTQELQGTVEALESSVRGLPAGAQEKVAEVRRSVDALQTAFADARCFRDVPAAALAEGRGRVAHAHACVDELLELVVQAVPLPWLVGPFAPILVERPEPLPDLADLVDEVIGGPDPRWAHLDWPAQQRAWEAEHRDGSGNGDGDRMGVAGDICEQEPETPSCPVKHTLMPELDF
Target sequence (Q8WTS1 whole entry, looked up): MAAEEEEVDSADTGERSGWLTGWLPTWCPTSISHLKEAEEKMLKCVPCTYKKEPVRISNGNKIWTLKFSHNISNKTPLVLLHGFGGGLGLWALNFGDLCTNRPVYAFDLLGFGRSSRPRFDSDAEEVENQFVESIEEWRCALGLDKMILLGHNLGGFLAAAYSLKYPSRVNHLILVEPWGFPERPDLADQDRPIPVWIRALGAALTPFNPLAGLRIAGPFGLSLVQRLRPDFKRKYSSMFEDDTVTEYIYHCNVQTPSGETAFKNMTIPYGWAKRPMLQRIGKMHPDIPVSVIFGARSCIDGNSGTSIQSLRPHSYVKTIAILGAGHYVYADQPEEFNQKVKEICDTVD
PRMT1 inh = inhibitors of human PRMT1; recombinant PRMT1, activity-based probe fluorescence polarization; inhibition, % at 2.79 µM; actives 1.3% (n = 370,000);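 active means inhibition above about 21% made by adding two undisclosed values, limit read from the data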
ABHD5 PLIN5 conf = confirmation of human ABHD5-PLIN5 interaction inhibitors | shares compounds with ABHD5 PLIN5 PPI | biochemical ABHD5-PLIN5 interaction, luminescence | inhibition, % at 4 µM | actives 67% (n = 2,200); in the data active means inhibition above about 23%;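 further: 0% = DMSO vehicle wells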
HNF4 counter = counter-screen for ABHD5-PLIN5 inhibitors: HNF4 split-luciferase | inhibition, % at 4 µM | HNF4 dimerization, luminescence, biochemical | shares compounds with ABHD5 PLIN5 PPI | actives 77% (n = 2,200);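 active means mean inhibition across replicate wells exceeding the computed hit threshold, cut at about 13% in these data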;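 further: light from luciferase halves that rejoin when HNF4 fusion proteins dimerize; 0% = DMSO only wells and the 100% control is not given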
* hit, by the source's call; / = no result given. This is a sample that favours compounds with a hit; in the whole collection about 3.1% have one here.

SMILES	RBBP9 inhibitor	UHRF1 binding	MBD2 DNA inh	LEDGF integ inh	ABHD5 PLIN5 PPI	PRMT1 inh	ABHD5 PLIN5 conf	HNF4 counter
N#C/C(=C/c1ccc(-c2ccccc2[N+](=O)[O-])o1)C(N)=O	-3	-3	-2	2	2	-3	/	/
COc1cc2c(cc1OC)C(=O)C(Br)CC2 (stereo not drawn)	/	/	/	/	82*	/	5	16*
O=S(=O)(Cc1ccc(Cl)cc1)c1ccccc1-c1nnc(-c2ccc(Cl)cc2)o1	-6	1	2	6	31*	0	-2	-3
C#CCNC(=O)C[C@@H]1C[C@]2(C(=O)OCC)CCC3=C2N(CCC3)C1=O	/	-2	-1	2	/	-3	/	/
COC(=O)[C@]12C[C@H](CC(=O)NCCC(C)C)C(=O)N(CCC3=CCCCC3)C1=C[C@H](C(C)C)O[C@@H]2C1CC1	/	1	1	-3	/	5	/	/
O=C(CN1CCN(Cc2ccccc2Cl)CC1)N/N=C\c1ccccc1F	/	-2	-4	6	/	-4	/	/
O=C(c1ccc(-c2ccc([N+](=O)[O-])cc2)o1)N1CCCC(C(F)(F)F)C1 (stereo not drawn)	/	2	2	2	0	16	/	/
CC(=O)OC[C@@H]1CN(Cc2ccccc2)C[C@H](n2cnc3c(NC(C)C)ncnc32)O1	/	2	0	0	2	2	/	/
COc1ccc(NC(=O)c2nc(S(=O)(=O)Cc3cccc(C)c3)ncc2Cl)c(OC)c1	/	-2	3	3	15	0	/	/
C[C@H]1[C@@H](OC(=O)N2CCOCC2)CC[C@@]23CCCN2C(=O)CCC[C@@H]13	/	-2	0	6	/	-4	/	/
Cc1cc(N2CCNC[C@@H]2C)ccc1N1CCS(=O)(=O)CC1	/	0	0	0	/	-1	/	/
N=c1c(C(=O)NCc2ccco2)cc2c(=O)n3ccccc3nc2n1CC1CCCO1 (stereo not drawn)	-8	-12	-7	4	28*	4	10	12
O=S(=O)(N[C@@H]1CCCC[C@@H]1N1CCOCC1)c1ccc(Cl)cc1	/	-2	2	0	/	0	/	/
Cc1ccc(-n2sc3ccccc3c2=O)cc1	37*	-6	0	-1	31*	76*	10	114*
O=C(CN1C(=O)S/C(=C\C=C\c2ccccc2)C1=O)Nc1ccc(O)cc1	-24	3	-4	-4	30*	2	12	3
COC(=O)C1=C(C)N(Cc2ccco2)C(=O)/C1=C\c1ccc([N+](=O)[O-])cc1	7	0	1	7	70*	24*	98*	95*
CC(C)(C)NC(=O)C(c1cc2ccccc2o1)n1c(=O)c(-c2ccco2)nc2ccccc21 (stereo not drawn)	/	-7	-3	0	79*	23*	84*	16*
Cc1ccc(O)c(C(=O)C=Cc2ccccc2)c1	/	-2	0	4	41*	-2	88*	55*
COC(=O)[C@]12C[C@H](CC(=O)NCCCN3CCCC3=O)C(=O)N(CCc3ccc(OC)c(OC)c3)C1=C[C@H](C(C)(C)C)O[C@@H]2C	/	5	1	2	/	-5	/	/
Cc1cccc(C(=O)NNC(=O)c2cccc(C)c2)c1	0	4	-1	2	3	-3	/	/
COc1ccc(CC2=CC(=O)c3ccccc3C2=O)cc1	/	-5	-5	1	85*	79*	100*	108*
Cc1nn(-c2ccccc2)c(C)c1/C=N\N1CCN(Cc2ccccc2Cl)CC1	/	-2	-5	2	/	2	/	/
Cc1ccc(-n2nc(C)c3c(C)c(CCC(=O)Nc4ccc(CN5CCCC5)cc4)c(C)nc32)cc1	-4	4	0	-3	29*	2	12	3
Clc1nssc1=Nc1ccccc1	1	/	/	/	-8	/	/	/
CC1(C)Cc2cccc(OCC(=O)OCC(=O)NCc3ccc(F)cc3)c2O1	/	1	-5	1	1	-1	/	/
O=C1C(=Cc2ccccc2[N+](=O)[O-])Cc2ccccc21	/	-4	-7	-1	28*	4	51*	46*
O=C(O)Cc1ccccc1C(=O)O	-9	-1	-1	-2	-4	-4	/	/
